Laboratory results: ChEMBL document CHEMBL4229533, “Design and synthesis of novel 6-hydroxy-4-methoxy-3-methylbenzofuran-7-carboxamide derivatives as potent Mnks inhibitors by fragment-based drug design” (Bioorg Med Chem, 2018)
pIC50: −log10 of the molar value.

Columns and labels:
[1] = biological target: T1, MAP kinase-interacting serine/threonine-protein kinase 2 (Homo sapiens, UniProt Q9HBH9); assay: Inhibition of MNK2 (unknown origin) at 10 uM using S3 as substrate measured after 60 mins by HTRF assay relative to control
Procedure, shortened: (§1)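 HTRF Ser/Thr KinEASE format. Mnk1 or Mnk2 enzyme (0.99 ng) incubated with compound for 60 min at room temperature with 1 μM substrate S3, 392 μM ATP, 10 mM MgCl₂ and 1 mM DTT in KinEASE enzymatic buffer. Stopped with SA-XL665 and STK antibody detection reagents; 615/665 nm signal ratio read. Single-concentration values are duplicate means; IC50 taken from inhibition curves.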
Target sequence in this assay (Q9HBH9 whole entry, looked up): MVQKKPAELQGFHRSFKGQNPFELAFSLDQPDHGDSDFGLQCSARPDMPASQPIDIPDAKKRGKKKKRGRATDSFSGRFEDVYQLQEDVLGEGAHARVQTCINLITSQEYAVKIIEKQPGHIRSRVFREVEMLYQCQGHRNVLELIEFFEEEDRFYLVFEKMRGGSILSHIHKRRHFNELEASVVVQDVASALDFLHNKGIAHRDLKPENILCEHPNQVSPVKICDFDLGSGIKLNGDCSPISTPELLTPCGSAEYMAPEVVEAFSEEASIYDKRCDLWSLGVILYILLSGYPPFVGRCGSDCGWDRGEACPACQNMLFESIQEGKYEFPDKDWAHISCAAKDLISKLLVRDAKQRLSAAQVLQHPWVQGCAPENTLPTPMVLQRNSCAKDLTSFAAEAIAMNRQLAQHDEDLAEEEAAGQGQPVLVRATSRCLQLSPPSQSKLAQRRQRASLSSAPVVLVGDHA

[2] = biological target: T1, MAP kinase-interacting serine/threonine-protein kinase 2; assay: Inhibition of MNK2 (unknown origin) at 1 uM using S3 as substrate measured after 60 mins by HTRF assay relative to control; procedure, shortened: as §1
Target sequence in this assay (Q9HBH9 whole entry, looked up): as above

[3] = tested on: HCT-116; assay: Antiproliferative activity against human HCT116 cells after 96 hrs by MTT assay; assay type: functional, cell-based; details: HCT-116, 96 h
Procedure, shortened: (§2)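 Cells seeded at 2,000 per well and grown 24 h at 37 °C in 5% CO₂. Compound added over a concentration range in triplicate wells, then incubated 96 h. MTT (2 mg/mL) added for 4 h, formazan taken up in DMSO, absorbance read at 570 nm. Inhibition calculated against untreated control. IC50 is the concentration giving half inhibition; mean of three independent experiments.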

[4] = tested on: THP-1; assay: Antiproliferative activity against human THP1 cells after 96 hrs by MTT assay; assay type: functional, cell-based; details: THP-1, 96 h; procedure, shortened: as §2
[5] = tested on: MOLM-13; assay: Antiproliferative activity against human MOLM13 cells after 96 hrs by MTT assay; assay type: functional, cell-based; details: MOLM-13, 96 h; procedure, shortened: as §2
[6] = biological target: MAP kinase-interacting serine/threonine-protein kinase 1 (Homo sapiens) (UniProt Q9BUB5); assay: Inhibition of MNK1 (unknown origin) at 1 uM using S3 as substrate measured after 60 mins by HTRF assay relative to control; procedure, shortened: as §1
[7] = biological target: MAP kinase-interacting serine/threonine-protein kinase 1 (Homo sapiens) (UniProt Q9BUB5); assay: Inhibition of MNK1 (unknown origin) at 0.1 uM using S3 as substrate measured after 60 mins by HTRF assay relative to control; procedure, shortened: as §1
[8] = biological target: MAP kinase-interacting serine/threonine-protein kinase 1 (Homo sapiens) (UniProt Q9BUB5); assay: Inhibition of MNK1 (unknown origin) at 10 uM using S3 as substrate measured after 60 mins by HTRF assay relative to control; procedure, shortened: as §1
[9] = biological target: T1, MAP kinase-interacting serine/threonine-protein kinase 2; assay: Inhibition of MNK2 (unknown origin) using S3 as substrate measured after 60 mins by HTRF assay
Target sequence in this assay (Q9HBH9 whole entry): as the sequence (Q9HBH9 whole entry, looked up) above

[10] = biological target: MAP kinase-interacting serine/threonine-protein kinase 1/2 (Homo sapiens) (UniProt Q9HBH9+Q9BUB5); assay: Inhibition of MNK1/MNK2 in human HCT116 cells assessed as reduction in eIF4E phosphorylation at Ser209 residue after 24 hrs by Western blot analysis; assay type: cell-based
Procedure, shortened: (§3)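 HCT-116 cells exposed to compound at several concentrations in 0.5% DMSO, or DMSO alone, for 24 h. Cells were rinsed in ice-cold PBS and lysed in RIPA buffer (pH 8.0), 50 µg protein loaded. Run on 8% or 12% SDS-PAGE, transferred to nitrocellulose and checked for loading by Ponceau S. Blocked in 5% milk, probed overnight at 4°C for eIF4E, p-eIF4E and GAPDH, detected by ECL.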

[11] = tested on: HCT-116; assay: Effect on eIF4E levels in human HCT116 cells at 1 to 4 times IC50 after 24 hrs by Western blot analysis; assay type: ADME, cell-based; details: hct-116, 24 h; procedure, shortened: as §3

MAP kinase-interacting serine/threonine-protein kinase 1 (Homo sapiens), sequence (Q9BUB5 whole entry, looked up): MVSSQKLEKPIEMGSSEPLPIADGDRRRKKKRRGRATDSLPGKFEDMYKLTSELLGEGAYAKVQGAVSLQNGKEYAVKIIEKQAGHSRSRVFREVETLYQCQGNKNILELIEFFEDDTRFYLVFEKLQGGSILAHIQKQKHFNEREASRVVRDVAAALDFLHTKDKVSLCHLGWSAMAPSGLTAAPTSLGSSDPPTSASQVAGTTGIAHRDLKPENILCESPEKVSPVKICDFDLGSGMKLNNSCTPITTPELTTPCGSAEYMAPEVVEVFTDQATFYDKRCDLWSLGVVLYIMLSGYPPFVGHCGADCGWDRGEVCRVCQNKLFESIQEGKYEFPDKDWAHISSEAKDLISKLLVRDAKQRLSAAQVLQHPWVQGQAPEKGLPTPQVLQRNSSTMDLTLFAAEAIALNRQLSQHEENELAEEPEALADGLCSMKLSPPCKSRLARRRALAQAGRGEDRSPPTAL

Row | SMILES | inhibition [1] [%] | inhibition [2] [%] | other results
1 | COc1cc(O)c(C(N)=O)c2oc(C(=O)N3CCN(c4ccc(F)cc4)CC3)c(C)c12 | 10 | 5 | –
2 | COc1cc(O)c(C(N)=O)c2oc(C(=O)N3CCOCC3)c(C)c12 | 24 | 12 | –
3 | COc1cc(O)c(C(N)=O)c2oc(C(=O)NC3CCN(Cc4c(Cl)cccc4Cl)CC3)c(C)c12 | 27 | 1 | –
4 | COc1cc(O)c(C(N)=O)c2oc(C(=O)NCC3CCN(Cc4ccc(Cl)c(Cl)c4)CC3)c(C)c12 | 38 | 21 | –
5 | COc1cc(O)c(C(N)=O)c2oc(C(=O)NC3CCN(Cc4ccc(C)cc4)CC3)c(C)c12 | 40 | 27 | –
6 | COc1cc(O)c(C(N)=O)c2oc(C(=O)NCc3cccc(F)c3)c(C)c12 | 23 | 11 | –
7 | COc1ccc2c(C)c(C(=O)NC3CCN(Cc4cccc(C(F)(F)F)c4)CC3)oc2c1 | 27 | 0 | –
8 | Nc1ncnc2[nH]nc(Nc3ccc(F)cc3)c12 | – | – | pIC50 [3]: 4.99; pIC50 [4]: 4.93; pIC50 [5]: 5.08
9 | Cc1c(C(=O)NC2CCN(Cc3cccc(C(F)(F)F)c3)CC2)oc2c(C(N)=O)c(O)cc(O)c12 | 34 | 1 | –
10 | CNC(=O)c1oc2c(C(N)=O)c(O)cc(OC)c2c1C | 73 | 66 | inhibition [6]: 26%; inhibition [7]: 11%; pIC50 [4]: < 4.30; inhibition [8]: 39%; pIC50 [9]: 5.84
11 | COc1cc(O)c(C(N)=O)c2oc(C(=O)NC3CCN(Cc4ccc(Cl)cc4)CC3)c(C)c12 | 45 | 29 | –
12 | COc1cc(O)c(C(N)=O)c2oc(C(=O)NCC3CCN(Cc4ccc(F)cc4)CC3)c(C)c12 | 41 | 32 | –
13 | COc1cc(O)c(C(N)=O)c2oc(C(=O)NC3CCN(Cc4ccc(C(F)(F)F)cc4)CC3)c(C)c12 | 43 | 24 | –
14 | COc1cc(O)c(C(N)=O)c2oc(C(=O)NC3CCN(Cc4cccc(Cl)c4Cl)CC3)c(C)c12 | 21 | 18 | –
15 | COc1cc(O)c(C(N)=O)c2oc(C(=O)N3CCN(c4cccc(C(F)(F)F)c4)CC3)c(C)c12 | 61 | 28 | –
16 | Cc1c(C(=O)NC2CCN(Cc3cccc(C(F)(F)F)c3)CC2)oc2cc(O)ccc12 | 28 | 0 | –
17 | COc1cc(O)c(C(N)=O)c2oc(C(=O)N(C)C)c(C)c12 | 45 | 24 | –
18 | COc1cc(O)c(C(N)=O)c2oc(C(=O)NC3CCN(Cc4cc(Cl)ncn4)CC3)c(C)c12 | 11 | 0 | –
19 | COc1cc(O)c(C(N)=O)c2oc(C(=O)NC3CCCCC3)c(C)c12 | 28 | 20 | –
20 | COc1cc(O)c(C(N)=O)c2occ(C)c12 | 77 | 43 | inhibition [6]: 49%; inhibition [7]: 34%; pIC50 [3]: 4.58; pIC50 [4]: 4.49; inhibition [8]: 39%; pIC50 [5]: 4.61; pIC50 [9]: 6.13
21 | COc1cc(O)c(C(N)=O)c2oc(C(=O)NCCN(C)C)c(C)c12 | 24 | 19 | –

Row | SMILES | inhibition [1] [%] | inhibition [2] [%] | other results
22 | COc1cc(O)c(C(N)=O)c2oc(C(=O)N(C)Cc3ccccc3)c(C)c12 | 0 | 0 | –
23 | COc1cc(O)c(C(N)=O)c2oc(C(=O)NC3CCN(C(=O)c4ccc(C(F)(F)F)cc4)CC3)c(C)c12 | 29 | 26 | –
24 | COc1cc(O)c(C(N)=O)c2oc(C(=O)NC3CCN(Cc4ccc(Cl)cc4Cl)CC3)c(C)c12 | 0 | 0 | –
25 | COc1cc(O)c(C(N)=O)c2oc(C(=O)NC3CCN(Cc4ccncc4)CC3)c(C)c12 | 32 | 15 | –
26 | CCN1CCN(C(=O)c2oc3c(C(N)=O)c(O)cc(OC)c3c2C)CC1 | 79 | 36 | inhibition [6]: 7%; inhibition [7]: 3%; pIC50 [3]: 4.80; pIC50 [4]: 4.73; inhibition [8]: 30%; pIC50 [5]: 4.87; pIC50 [9]: 5.94
27 | COc1cc(OC)c2c(C)c(C(=O)NC3CCN(Cc4cccc(C(F)(F)F)c4)CC3)oc2c1 | 35 | 6 | –
28 | COc1cc(O)c(C(N)=O)c2oc(C(=O)NC3CCN(Cc4cccc(C(F)(F)F)c4)CC3)c(C)c12 | 90 | 85 | inhibition [10]: Dose-dependent effect; inhibition [6]: 41%; inhibition [7]: 20%; pIC50 [3]: 5.56; pIC50 [4]: 5.20; inhibition [8]: 59%; pIC50 [5]: 5.50; Activity [11]: Non-Toxic; pIC50 [9]: 6.56
29 | COc1cc(O)c(C(N)=O)c2oc(C(=O)Nc3ccccc3)c(C)c12 | 0 | 0 | –
30 | COc1cc(O)c(C(N)=O)c2oc(C(=O)NCC3CCN(Cc4cccc(C(F)(F)F)c4)CC3)c(C)c12 | 49 | 23 | –
31 | COc1cc(O)c(C(N)=O)c2oc(C(=O)NC3CCCC3)c(C)c12 | 22 | 6 | –
32 | COc1cc(O)c(C(N)=O)c2oc(C(=O)NC3CCN(Cc4ccc(F)cc4)CC3)c(C)c12 | 15 | 8 | –
33 | COc1cc(O)c(C(N)=O)c2oc(C(=O)N3CCN(c4ccccc4)CC3)c(C)c12 | 15 | 8 | –
34 | COc1cc(O)c(C(N)=O)c2oc(C(=O)Nc3ccc(C)c(C(F)(F)F)c3)c(C)c12 | 57 | 75 | inhibition [6]: 23%; inhibition [7]: 12%; pIC50 [4]: < 4.30; inhibition [8]: 23%; pIC50 [9]: 5.45
35 | COc1cc(O)c(C(N)=O)c2oc(C(=O)NC3CCN(Cc4ccccc4F)CC3)c(C)c12 | 31 | 29 | –
36 | CCOC(=O)c1oc2c(C(N)=O)c(O)cc(OC)c2c1C | 41 | 21 | –
37 | COc1cc(O)c(C(N)=O)c2oc(C(=O)Nc3ccc(F)c(C(F)(F)F)c3)c(C)c12 | 35 | 18 | –
38 | COc1cc(OC)c2c(C)c(C(=O)NC3CCN(Cc4cccc(C(F)(F)F)c4)CC3)oc2c1C(N)=O | 29 | 2 | –
39 | COc1cc(O)c(C(N)=O)c2oc(C(=O)N3CCCCC3)c(C)c12 | 23 | 19 | –
40 | COc1cc(O)c(C(N)=O)c2oc(C(=O)NCC3CCN(C(=O)c4ccc(F)cc4)CC3)c(C)c12 | 23 | 16 | –
41 | COc1cc(O)c(C(N)=O)c2oc(C(=O)NCc3ccccc3)c(C)c12 | 28 | 24 | –
